The source of these data is publication PMC11250141 (RSC Advances, 2024).

A short description of series [1]: Cell viability. In kind it is cell-based. Conditions: human, HUVEC cells. Summed up:
(§1)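 Caco-2 and Vero cells were grown in DMEM with 10% FBS, and HUVEC in DMEM-F12 with 10% FBS, at 37 °C and 5% CO₂. Cells were seeded at 5.000 per well 24 h before treatment. Test compound was diluted from a 100 mM DMSO stock into 1% FBS medium at 1, 10, 30, 50, 100 and 150 µM. Controls were 10% DMSO and medium alone. At 24, 48 and 72 h, cells got resazurin (0.5 mg mL⁻¹ solution) for 4 h, read at ex 560/em 590 nm. IC50 was from curve fitting.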

A short description of series [2]: Cell viability. In kind it is cell-based. Conditions: African green monkey, Vero cells. Summed up: as §1
The nature of series [3]: DPPH˙ scavenging activity. Conditions: 30 min, 515 nm; tested 10–100 µg mL^−1. An outline of the steps: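 Test compound (10–100 µg mL⁻¹) or 80% methanol control was mixed 1:2 (v/v) with DPPH solution, shaken, and kept 30 min at room temperature in the dark. Absorbance was read at 515 nm. Scavenging % = 100 × (1 − A sample/A DPPH blank). Ferulic and syringic acids served as references. Run in triplicate.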
For orientation: The DPPH test is a chemical assay of radical scavenging.

A short description of the next series: Lipoperoxidation. To be noted: SO + additive 200 ppm, 220 °C. Summed up:
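Sunflower oil with 200 ppm test compound was heated on a hot plate at 25, 100, 180 and 220 °C for 30 min (ramp 2 °C min⁻¹). Oil (0.5 mL) was vortexed with TBA/TCA/HCl and centrifuged 3500 rpm for 5 min. Supernatant was heated 90 °C for 15 min and read at 535 nm against an MDA curve, as nmol MDA per mL oil. Unsupplemented oil was the control. Run in triplicate.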

A short description of series [4]: Schaal Oven Test, TBARS, sunflower oil. To be noted: 60 °C, over 12 days. Summed up: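 Schaal oven test (AOCS Cg5-97): supplemented olive or sunflower oil was held at 60 ± 5 °C in the dark for 12 days, sampled every 3 days. TBARS: oil was mixed with TBA/TCA/HCl and centrifuged. Supernatant was heated 90 °C for 15 min and read at 535 nm against an MDA curve (nmol MDA per mL oil). n = 3, compared with unsupplemented oil.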

The nature of series [5]: Cell viability. In kind it is cell-based. Conditions: human, Caco-2 cells. Summed up: as §1
For series [6] the following is noted: SO + additive at 200 ppm. Summed up:
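Thermogravimetry of sunflower oil with 200 ppm test compound: about 10 mg oil in a Pt crucible was heated from ambient to 700 °C at 5 °C min⁻¹ in air (60 mL min⁻¹), with N₂ purge on the balance. Onset temperature and temperatures at 5, 10 and 50% mass loss came from TG/DTG curves and were compared with unsupplemented oil.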

The IC50 is the concentration that inhibits the measured activity by half.

Each structure is given as a SMILES string.

Regarding `CCCCCOc1c(OC)cc(C(=O)O)cc1OC` [Compound 5c, 3,5-Dimethoxy-4-(pentyloxy)benzoic acid], in the series “Cell viability [1]”, the IC50 at 24 h was over 100 µM, the IC50 at 48 h was over 100 µM and the IC50 at 72 h was over 100 µM. Also, in “Cell viability [2]”, the IC50 at 24 h is over 100 µM, the half-maximal inhibitory concentration (IC50) at 48 h was over 100 µM and the IC50 at 72 h was over 100 µM. In series [3], the “Antioxidant capacity (DPPH), IC50” value amounted to 34.98 ± 2.23 µg/mL. In the series “Lipoperoxidation”, the “Reduction in secondary oxidation (TBARS) in comparison with SOcontrol” value was determined as 5 times. For the same compound, in series [4], the “TBARS values compared with control” value is “decreased the TBARS values”. In “Cell viability [5]”, this compound had an IC50 at 24 h of over 100 µM, an IC50 at 48 h of over 100 µM and a half-maximal inhibitory concentration (IC50) at 72 h of over 100 µM. Moreover, the “Increase of onset temperature of mass loss (Tonset) in comparison with SO” value in series [6] was 37 °C. Besides, in series [6] (TGA in air), the “T 5 (5% mass loss)” value worked out at 368 °C, the “T 10 (10% mass loss)” value was 388 °C, the “T 50 (50% mass loss)” value was 426 °C and the “T onset (decomposition temperature: onset temperature)” value was found to be 318 °C.
